In the library only some 3.5% were active in any assay of this set; here they are far more common.
PGC1a acetyl inh: PGC1a acetylation modulation, inhibitor mode; U2OS PGC1a acetylation, AlphaScreen anti-acetyl-lysine; with virally co-expressed GCN5 acetyltransferase; inhibition, % at 15.6 µM; actives 0.17% (n = 350,000); AID 651687;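 active = every replicate shows inhibition of at least 40%; inconclusive = mean inhibition at least 40% but some replicate below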;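 note: 0% = neutral control wells and 100% = positive control wells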
rRNA inh HTS: inhibitors of bacterial rRNA selective over humanized ribosomes | actives 1.6% (n = 350,000) | E. coli WT GFP vs humanized-ribosome RFP mutants, fluorescence, 24 h; hits give low values; DMSO median 0, no signal -100 | GFP signal change (wild-type ribosome), % (concentration not given with the values);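 active = significant combined selectivity score with lowered wild-type GFP, culture density cut under 30%, mutant RFP and density less affected; inactive = any of these conditions unmet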
Env fusion inh: blocks HIV Env-driven cell-cell fusion; AID 651610; HeLa-JRFL Env/CEM21 cell fusion, luciferase; actives 1.1% (n = 360,000); inhibition, % at 12.3 µM;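 active = mean replicate inhibition score of at least 50 and every replicate individually at or above 50; inconclusive = only one of the two criteria met; inactive = mean below 50 and not all replicates reaching 50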;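 note: 0% = plate neutral controls and 100% = maraviroc near 300 nM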
DENV2 CPE rescue: inhibitors of DENV2 cytopathic effect; actives 1.7% (n = 350,000); CPE inhibition, % at 9.99 µM; AID 651640; DENV2-infected cells, cytopathic effect rescue, plate reader; in the data active = CPE inhibition above about 20%, passing the limit was not always enough; inconclusive = no clear call, values can overlap the other calls; tested in BHK-21 cells;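 note: 0% = median of neutral control wells and 100% = median of positive control wells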
PglD DTNB: PglD (C. jejuni) enzyme inhibition; inhibition, % at 12.5 µM; actives 0.098% (n = 360,000); purified PglD enzyme, DTNB colorimetric CoA detection; in the data active = inhibition above about 16%, passing the limit was not always enough; inconclusive = no clear call, values can overlap the other calls
FN deposition inh: fibronectin deposition inhibition; actives 0.086% (n = 350,000); inhibition, % at 12.6 µM; AID 743247; AH1F fibroblasts, Alexa488-fibronectin deposition fluorescence, overnight;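 active = mean inhibition across replicates of 30% or more, regardless of how many single replicates reach that level; inconclusive = mean under 30% yet at least half of replicates reach 30%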;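 note: positive control wells lacked labelled fibronectin entirely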
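Material: AH1F fibroblast monolayer depositing Alexa488-labelled fibronectin into matrix / Amount: 10000 AH1F cells per well / Signal: fluorescence 485/525 nm / Medium: DMEM, 2% serum / Compound: single dose, pinned / Incubation: 1 h cell adhesion before compound, then overnight fibronectin incubation / Reagent: Alexa488-FN, 24 nM final / Read-out: inhibition of fibronectin deposition signal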
AID977621: wild-type E. coli growth inhibition versus H69 humanized strain – H69 mutant RFP, wild-type GFP, cherry-pick, dose response; shares compounds with rRNA inh HTS; fluorescence, 24 h; activity change, negative = inhibition at 50 µM; 1,900 tested, under 10 active;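 active = Wild-type ribosome reporter drop at least double the humanized mutant ribosome reporter drop, growth loss under a set limit; inconclusive = no clear call, values can overlap the other calls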;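 note: wild-type GFP and H69 mutant RFP strains grown together 50/50 in each well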
AID977628: E. coli growth inhibition, wild-type GFP versus h24 humanized RFP strain, dose response, h24 mutant RFP vs wild-type GFP, cherry-pick | shares compounds with rRNA inh HTS | E. coli WT GFP strain growth, fluorescence, 24 h | activity change, negative = inhibition at 50 µM | 1,900 tested, under 10 active | AID 977628;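 active = compound lowering the normal-ribosome reporter at least twice as much as the humanized-ribosome reporter, growth loss under a set limit; inconclusive = no clear call, values can overlap the other calls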;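 note: wild-type GFP and h24 humanized RFP strains co-cultured 1 to 1 per well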
Starred values were filed as active, the others as inactive; i = inactive; ? = inconclusive; . = no result shown; [ ] = remark or other dose.

SMILES	PGC1a acetyl inh	rRNA inh HTS	Env fusion inh	DENV2 CPE rescue	PglD DTNB	FN deposition inh	AID977621	AID977628
Cc1cc2ccccn2c1C(=O)c1cc([N+](=O)[O-])cc([N+](=O)[O-])c1	8.8	14.4	15.4	.	.	-6.7	.	.
Cc1cc2c(NC(=O)Nc3ccccc3)cccc2nn1	2.9	-4.5	-3.3	-3.7	-1.0	4.2	.	.
C=CCn1c(C)cc(C(=O)COC(=O)CNC(=O)c2ccccc2)c1C	.	-23.9*	10.5	-1.5	.	2.6	-7.82	.
CCOC(=O)c1c(C)[nH]c(C)c1S(=O)(=O)NCCN1CCN(c2ccccc2F)CC1	-8.7	-16.5*	2.7	-4.1	-0.4	5.6	-6.32	-15.8
Cc1onc(-c2c(F)cccc2Cl)c1C(=O)c1ccccc1O	-0.3	-41.7*	1.4	0.1	5.4	8.8	-10.5	?
C[C@@H]1CN([C@H](C)CO)C(=O)Cc2cc(NC(=O)Cn3cnnn3)ccc2O[C@@H]1CN(C)C(=O)Nc1ccc2c(c1)OCO2	4.2	3.6	42.0[16.7 µM]	-0.4	-1.3	.	.	.
C[C@@H]1CCCCO[C@@H](CN(C)S(=O)(=O)c2cccs2)[C@@H](C)CN([C@@H](C)CO)C(=O)c2cc(NC(=O)Nc3ccc(C(F)(F)F)cc3)ccc2O1	8.5	4.1	2.8[16.7 µM]	-3.6	-1.0	.	.	.
COc1ccc(NC(=O)Nc2ccc3c(c2)C(=O)N([C@H](C)CO)C[C@H](C)[C@H](CN(C)S(=O)(=O)c2ccc(F)cc2)OCCCC[C@H](C)O3)cc1	-11.8	-0.2	33.5[16.7 µM]	-2.0	-3.9	6.7	.	.
COCc1ccc(C(=O)N2CCCC(C(=O)c3ccc(Cl)cc3C)C2)o1 (centres undefined)	7.3	-25.9*	4.8	-5.4	0.9	5.3	-1.04	-8.78
C/C=C/c1ccc2c(c1)O[C@H](CN(C)C(=O)c1ccccc1)[C@H](C)CN([C@H](C)CO)S2(=O)=O	-21.8	-2.5	0.6[16.7 µM]	-1.3	4.8	-0.1	.	.
C[C@@H]1CCCCO[C@@H](CN(C)C(=O)Nc2ccc3c(c2)OCO3)[C@H](C)CN([C@@H](C)CO)C(=O)c2cc(NC(=O)CCC(F)(F)F)ccc2O1	-4.5	-1.8	-13.3[16.7 µM]	1.9	-1.4	.	.	.
COc1ccc(-c2nnc(COc3ccc(Br)cc3C)o2)cc1	-5.6	-18.6*	6.1	0.6	-2.9	14.5	?	?
COC(=O)Cc1c(O)ccn(Cc2ccc(OC)c(OC)c2)c1=O	.	16.0	1.0	-2.8	1.4	-3.6	.	.
C[n+]1ccccc1/C=C/c1cc(Br)ccc1O	.	-21.3*	22.9	-3.9	-2.8	-2.3	.	?
C[C@@H]1CN([C@@H](C)CO)C(=O)c2cc(NS(=O)(=O)c3ccc(Cl)cc3)ccc2O[C@H]1CN(C)CC1CCCCC1	.	-3.4	0.4[16.7 µM]	2.1	4.1	-5.0	.	.
Cc1cc(C)nc(SCc2cn3c(C)cccc3n2)n1	6.7	-18.6*	1.6	-1.4	-1.1	-1.8	.	?
Fc1ccc(CSc2nnc(-c3ccco3)o2)cc1	.	-16.9*	-6.8	13.3	.	-4.3	?	1.38
CNC[C@H]1Oc2ccc(NS(=O)(=O)c3ccccc3)cc2CC(=O)N([C@H](C)CO)C[C@H]1C	1.9	6.5	16.4[16.7 µM]	4.3	8.6	.	.	.
CCOc1cccc(-c2cc(-c3n[nH]c(=S)n3CC)c3ccccc3n2)c1	9.1	-36.6*	.	-4.6	-3.7	.	-17.4	?
O=C(C[C@H]1CC[C@H]2[C@@H](COC[C@H](O)CN2Cc2ccc(Cl)cc2)O1)NCc1cccc(F)c1	-3.5	-8.5	.	-0.1	2.8	3.7	.	.
CC(C)C#Cc1ccc2c(c1)O[C@H](CN(C)C(=O)Cc1ccccn1)[C@@H](C)CN([C@@H](C)CO)S2(=O)=O	2.8	-1.9	6.9[16.7 µM]	-10.7	-2.1	1.1	.	.
Cc1nn2c(C)c(C(=O)Nc3ccccc3)cnc2c1-c1ccccc1	-5.9	-32.2*	-5.5	41.7*	0.7	5.2	8.62	-3.74
Cc1ccc(Nc2cc(C(=O)NCCCN3CCOCC3)c3ccccc3n2)cc1C	.	-21.9*	-6.7	2.7	-4.7	0.9	.	?
CCN(CC)CCn1c(=N)n(CC(O)COc2ccccc2)c2ccccc21 (centres undefined)	38.8	15.7	14.0	-1.7	4.5	2.4	.	.
CCOC(=O)c1c(C)[nH]c(C(=O)OCC(=O)N(CC)c2c(N)n(Cc3ccccc3)c(=O)[nH]c2=O)c1C	11.6	-6.0	9.8	-5.0	-4.8	2.1	.	.
SMILES	PGC1a acetyl inh	rRNA inh HTS	Env fusion inh	DENV2 CPE rescue	PglD DTNB	FN deposition inh	AID977621	AID977628
CN1CCSc2ccc(C(=O)Nc3cccc(F)c3)cc21	.	-23.4*	-361.0	-3.6	.	9.4	-2.85	-5.54
COc1ccc2c(c1)c(C(C)=O)c(C)n2CCc1ccc(OC)c(OC)c1	-5.7	-32.6*	-0.8	-4.4	0.8	-3.9	-11.3	.
O=c1[nH]nc(SCc2ccccc2)n1C1CC2C=CC1C2 (centres undefined)	.	-34.7*	7.0	0.4	.	-22.4	-23.3	?
COc1cc(OC)c(NS(=O)(=O)c2cccc(C(=O)OCC(=O)NCC3CCCO3)c2)cc1Cl (centres undefined)	-5.1	-22.6*	21.5	-2.4	4.2	.	-16.9	-12
CC(C)C[C@@H](CSc1ccccc1)N1CCN(CC(C)C)CCC1=O	-10.7	-23.2*	-8.5	0.3	-1.0	-9.3	?	.
Cc1ccc(-c2nc(CN3CCCCC3c3cccc(F)c3)c(C)o2)o1 (centres undefined)	-2.6	-18.4*	3.5	-2.4	.	.	-5.88	-14.6
C[C@H](CO)N1C[C@H](C)[C@H](CN(C)C(=O)Nc2ccc(C(F)(F)F)cc2)Oc2ccc(NC(=O)Cn3cnnn3)cc2CC1=O	1.7	1.6	-12.8[16.7 µM]	-5.0	8.0	-5.5	.	.
C[C@@H]1CCCCO[C@H](CN(C)C(=O)Nc2ccccc2)[C@H](C)CN([C@H](C)CO)C(=O)c2cc(NC(=O)C3CCCCC3)ccc2O1	4.7	-1.1	17.2[16.7 µM]	.	.	-4.9	.	.
C[C@H](CO)N1C[C@H](C)[C@H](CN(C)C(=O)Nc2cccc3ccccc23)Oc2c(NC(=O)c3ccncc3)cccc2C1=O	-9.0	-11.8	0.3[16.7 µM]	5.6	-0.2	.	.	.
COc1cc2ccccc2cc1C(=O)NC1CCCCC1	2.9	-27.9*	-23.2	-0.5	5.2	-4.5	-15.6	-9.67
CCc1nnc(NC(=O)CSc2ncc(-c3ccccc3)[nH]2)s1	1.2	-19.6*	.	2.5	-5.2	.	7.72	-0.476
CO[C@H](CN(C)C(=O)c1cnccn1)[C@H](C)CN([C@H](C)CO)S(=O)(=O)c1ccccc1	6.4	0.6	.	-2.1	0.5	-1.3	.	.
Cc1ccc(C(=O)Nc2ccc(C)c(S(=O)(=O)Nc3ccccc3Cl)c2)s1	.	-32.2*	.	-6.5	-4.5	5.7	-12	?
CO[C@@H]1CN(C)C(=O)c2cc(NC(C)=O)ccc2OC[C@H](C)N(Cc2nccs2)C[C@H]1C	7.0	0.4	5.9[16.7 µM]	-3.9	0.0	-8.2	.	.
Cc1c(Cc2ccccc2)sc(NC(=O)Cc2ccccc2)c1C(N)=O	6.9	-17.9*	.	.	3.7	.	-4.49	-10.6
N#Cc1ccsc1NC(=O)CSc1nncs1	.	7.3	.	13.7	-5.3	.	.	.
